Source: ChEMBL document CHEMBL5096186, “Design, Synthesis, and Biological Evaluation of Novel Pyrimido[4,5-b]indole Derivatives Against Gram-Negative Multidrug-Resistant Pathogens” (J Med Chem, 2021)
pIC50: −log10 of the molar value. ≈ marks a conversion by molar mass, not a printed value.

What was measured:
Staphylococcus aureus = assay: Antibacterial activity against methicillin-sensitive Staphylococcus aureus strains 15 1 to 4 assessed as reduction in bacterial growth incubated for 18 to 20 hrs by CLSI based microdilution method; assay type: functional; details: time 18-20 hrs
Procedure, shortened: (§1)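 Broth microdilution per CLSI. Compounds dissolved in DMSO (levofloxacin and meropenem in water) as 64 μg/mL stock, then serial twofold dilutions in broth giving 64 to 0.008 μg/mL. […] Clinical isolates tested as several strains per group; racemic GP-1 served as positive control; values given as MIC ranges.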

[1] = tested on: Staphylococcus epidermidis; assay: Antibacterial activity against methicillin-sensitive Staphylococcus epidermidis strains 15 1 to 4 assessed as reduction in bacterial growth incubated for 18 to 20 hrs by CLSI based microdilution method; assay type: functional; details: time 18-20 hrs; procedure, shortened: as §1
Escherichia coli [2] = assay: Antibacterial activity against ESBL-producing Escherichia coli ATCC 35218 strains 15 1 to 3 assessed as reduction in bacterial growth incubated for 18 to 20 hrs by CLSI based microdilution method; assay type: functional; details: time 18-20 hrs
Procedure, shortened: (§2)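 CLSI broth microdilution. Compounds in DMSO (levofloxacin and meropenem in water), serial twofold dilutions in broth, 64 to 0.008 μg/mL. […] Results reported as MIC ranges across strains.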

Escherichia coli [3] = assay: Antibacterial activity against Escherichia coli ATCC 35218 strains 15 1 to 3 assessed as reduction in bacterial growth incubated for 18 to 20 hrs by CLSI based microdilution method; assay type: functional; details: time 18-20 hrs; procedure, shortened: as §2
Pseudomonas aeruginosa [4] = assay: Antibacterial activity against multidrug resistant Pseudomonas aeruginosa strains 15 1 to 3 assessed as reduction in bacterial growth incubated for 18 to 20 hrs by CLSI based microdilution method; assay type: functional; details: time 18-20 hrs; procedure, shortened: as §1
[5] = target: hERG (KCNH2) potassium channel (Homo sapiens, UniProt Q12809); assay: Inhibition of hERG potassium channel assessed as maximum inhibition rate at 40 uM at -80 mV holding potential incubated for 120 seconds by whole cell-automated voltage clamp analysis assay relative to control; assay type: toxicity; details: time 120 sec
Procedure, shortened: (§3)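 Automated whole-cell patch clamp, holding potential −80 mV. Voltage protocol applied every 20 s. Baseline set with external solution containing 0.1% DMSO and stabilised 3 min. Compound applied until steady state, at least 3 min, then washout. Maximum tested concentration 40 μM, or 3 μM for cisapride as positive control.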

[6] = target: Voltage-gated inwardly rectifying potassium channel KCNH2 (Homo sapiens, UniProt Q12809); assay: Inhibition of hERG potassium channel assessed as […] at -80 mV holding potential incubated for 120 seconds by whole cell-automated voltage clamp analysis assay; assay type: toxicity; procedure, shortened: as §3
Escherichia coli [7] = assay: Antibacterial activity against ESBL-producing multidrug resistant Escherichia coli assessed as reduction in bacterial growth incubated for 18 to 20 hrs by CLSI based microdilution method; assay type: functional; details: time 18-20 hrs; procedure, shortened: as §1
Escherichia coli [8] = assay: Antibacterial activity against multidrug resistant wild type Escherichia coli ATCC BAA-2340 assessed as reduction in bacterial growth incubated for 18 to 20 hrs by CLSI based microdilution method; assay type: functional; details: time 18-20 hrs; procedure, shortened: as §1
Escherichia coli [9] = assay: Antibacterial activity against multidrug resistant wild type Escherichia coli NCTC 13353 assessed as reduction in bacterial growth incubated for 18 to 20 hrs by CLSI based microdilution method; assay type: functional; details: time 18-20 hrs; procedure, shortened: as §1
Klebsiella pneumoniae [10] = assay: Antibacterial activity against KPC2-producing multidrug resistant Klebsiella pneumoniae assessed as reduction in bacterial growth incubated for 18 to 20 hrs by CLSI based microdilution method; assay type: functional; details: time 18-20 hrs; procedure, shortened: as §1
Klebsiella pneumoniae [11] = assay: Antibacterial activity agains wild type Klebsiella pneumoniae ATCC BAA-1705 assessed as reduction in bacterial growth incubated for 18 to 20 hrs by CLSI based microdilution method; assay type: functional; details: time 18-20 hrs; procedure, shortened: as §2
Klebsiella pneumoniae [12] = assay: Antibacterial activity agains wild type Klebsiella pneumoniae ATCC BAA-2470 assessed as reduction in bacterial growth incubated for 18 to 20 hrs by CLSI based microdilution method; assay type: functional; details: time 18-20 hrs; procedure, shortened: as §1
Acinetobacter baumannii [13] = assay: Antibacterial activity agains OXA23-producing multidrug resistant Acinetobacter baumannii assessed as reduction in bacterial growth incubated for 18 to 20 hrs by CLSI based microdilution method; assay type: functional; details: time 18-20 hrs; procedure, shortened: as §1
Acinetobacter baumannii [14] = assay: Antibacterial activity against wild type Acinetobacter baumannii NCTC 13304 assessed as reduction in bacterial growth incubated for 18 to 20 hrs by CLSI based microdilution method; assay type: functional; details: time 18-20 hrs; procedure, shortened: as §1
Pseudomonas aeruginosa [15] = assay: Antibacterial activity against IMP4-producing multidrug resistant Pseudomonas aeruginosa assessed as reduction in bacterial growth incubated for 18 to 20 hrs by CLSI based microdilution method; assay type: functional; details: time 18-20 hrs; procedure, shortened: as §1
Pseudomonas aeruginosa [16] = assay: Antibacterial activity against wild type Pseudomonas aeruginosa ATCC 27853 assessed as reduction in bacterial growth incubated for 18 to 20 hrs by CLSI based microdilution method; assay type: functional; details: time 18-20 hrs; procedure, shortened: as §2
[17] = Metabolic stability in rat liver microsome assessed as elimination half life at 0.1 uM in presence of NADPH incubated upto 60 mins by LC-MS/MS analysis; assay type: ADME; details: liver microsomes, read-out: beta t1/2
Procedure, shortened: (§4)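 Compound at 0.1 μM final, in 0.01% DMSO with 0.005% BSA. Incubated with rat or human liver microsomes at 0.33 mg/mL in 0.1 M Tris-HCl, pH 7.4, with 5 mM MgCl₂ and 1 mM NADPH, at 37 °C. Samples at 0, 7, 17, 30 and 60 min quenched with cold methanol and analysed by LC-MS/MS. Half-life, Cl_int and MF% derived as previously described.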

[18] = Metabolic stability in human liver microsome assessed as elimination half life at 0.1 uM in presence of NADPH incubated upto 60 mins by LC-MS/MS analysis; assay type: ADME; details: liver microsomes, read-out: beta t1/2; procedure, shortened: as §4
[19] = Metabolic stability in rat liver microsome assessed as intrinsic clearance at 0.1 uM in presence of NADPH incubated upto 60 mins by LC-MS/MS analysis; assay type: ADME; details: microsomes, 1 h; procedure, shortened: as §4
[20] = Metabolic stability in human liver microsome assessed as intrinsic clearance at 0.1 uM in presence of NADPH incubated upto 60 mins by LC-MS/MS analysis; assay type: ADME; details: microsomes, 1 h; procedure, shortened: as §4
[21] = Metabolic stability in rat liver microsome assessed as metabolic bioavailability at 0.1 uM in presence of NADPH incubated upto 60 mins by LC-MS/MS analysis; assay type: ADME; details: liver microsomes; procedure, shortened: as §4
[22] = Metabolic stability in human liver microsome assessed as metabolic bioavailability at 0.1 uM in presence of NADPH incubated upto 60 mins by LC-MS/MS analysis; assay type: ADME; details: liver microsomes; procedure, shortened: as §4
[23] = AUC (0 to infinity) in Sprague-Dawley rat at 4 mg/kg, iv measured upto 24 hrs by LC-MS/MS analysis; assay type: ADME, organism-based; design: time < 24 hrs, dose 4 mg/kg, route iv; details: in vivo
Procedure, shortened: (§5)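 Male Sprague-Dawley rats, n = 3 per group, single intravenous dose. For 4 mg/kg: 180–280 g rats, vehicle 5% DMSO + 5% EtOH + 40% PEG300 + 50% saline, blood from the retrobulbar vein at 0.05–24 h. For 5 and 20 mg/kg: 180–300 g rats, vehicle 5% DMSO + 5% solutol + 90% saline, sampled at 0.083–24 h. Plasma quantified by LC/MS/MS. Parameters from mean plasma concentration by noncompartmental analysis; values are mean ± standard deviation.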

[24] = Elimination half life in Sprague-Dawley rat at 4 mg/kg, iv measured upto 24 hrs by LC-MS/MS analysis; assay type: ADME, organism-based; details: in vivo, read-out: beta t1/2 (converted); procedure, shortened: as §5
[25] = MRT in Sprague-Dawley rat at 4 mg/kg, iv measured upto 24 hrs by LC-MS/MS analysis; assay type: ADME, organism-based; details: in vivo; procedure, shortened: as §5
[26] = Clearance in Sprague-Dawley rat at 4 mg/kg, iv measured upto 24 hrs by LC-MS/MS analysis; assay type: ADME, organism-based; details: in vivo; procedure, shortened: as §5
[27] = Volume of distribution at the steady state in Sprague-Dawley rat at 4 mg/kg, iv measured upto 24 hrs by LC-MS/MS analysis; assay type: ADME, organism-based; details: in vivo, read-out: Vdss; procedure, shortened: as §5
[28] = AUC (0 to infinity) in Sprague-Dawley rat at 5 mg/kg, iv measured upto 24 hrs by LC-MS/MS analysis; assay type: ADME, organism-based; design: time < 24 hrs, dose 5 mg/kg, route iv; details: in vivo; procedure, shortened: as §5
[29] = Elimination half life in Sprague-Dawley rat at 5 mg/kg, iv measured upto 24 hrs by LC-MS/MS analysis; assay type: ADME, organism-based; details: in vivo, read-out: beta t1/2 (converted); procedure, shortened: as §5
[30] = MRT in Sprague-Dawley rat at 5 mg/kg, iv measured upto 24 hrs by LC-MS/MS analysis; assay type: ADME, organism-based; details: in vivo; procedure, shortened: as §5
[31] = Clearance in Sprague-Dawley rat at 5 mg/kg, iv measured upto 24 hrs by LC-MS/MS analysis; assay type: ADME, organism-based; details: in vivo; procedure, shortened: as §5
[32] = Volume of distribution at the steady state in Sprague-Dawley rat at 5 mg/kg, iv measured upto 24 hrs by LC-MS/MS analysis; assay type: ADME, organism-based; details: in vivo, read-out: Vdss; procedure, shortened: as §5

Chain of Voltage-gated inwardly rectifying potassium channel KCNH2 (Q12809 whole entry): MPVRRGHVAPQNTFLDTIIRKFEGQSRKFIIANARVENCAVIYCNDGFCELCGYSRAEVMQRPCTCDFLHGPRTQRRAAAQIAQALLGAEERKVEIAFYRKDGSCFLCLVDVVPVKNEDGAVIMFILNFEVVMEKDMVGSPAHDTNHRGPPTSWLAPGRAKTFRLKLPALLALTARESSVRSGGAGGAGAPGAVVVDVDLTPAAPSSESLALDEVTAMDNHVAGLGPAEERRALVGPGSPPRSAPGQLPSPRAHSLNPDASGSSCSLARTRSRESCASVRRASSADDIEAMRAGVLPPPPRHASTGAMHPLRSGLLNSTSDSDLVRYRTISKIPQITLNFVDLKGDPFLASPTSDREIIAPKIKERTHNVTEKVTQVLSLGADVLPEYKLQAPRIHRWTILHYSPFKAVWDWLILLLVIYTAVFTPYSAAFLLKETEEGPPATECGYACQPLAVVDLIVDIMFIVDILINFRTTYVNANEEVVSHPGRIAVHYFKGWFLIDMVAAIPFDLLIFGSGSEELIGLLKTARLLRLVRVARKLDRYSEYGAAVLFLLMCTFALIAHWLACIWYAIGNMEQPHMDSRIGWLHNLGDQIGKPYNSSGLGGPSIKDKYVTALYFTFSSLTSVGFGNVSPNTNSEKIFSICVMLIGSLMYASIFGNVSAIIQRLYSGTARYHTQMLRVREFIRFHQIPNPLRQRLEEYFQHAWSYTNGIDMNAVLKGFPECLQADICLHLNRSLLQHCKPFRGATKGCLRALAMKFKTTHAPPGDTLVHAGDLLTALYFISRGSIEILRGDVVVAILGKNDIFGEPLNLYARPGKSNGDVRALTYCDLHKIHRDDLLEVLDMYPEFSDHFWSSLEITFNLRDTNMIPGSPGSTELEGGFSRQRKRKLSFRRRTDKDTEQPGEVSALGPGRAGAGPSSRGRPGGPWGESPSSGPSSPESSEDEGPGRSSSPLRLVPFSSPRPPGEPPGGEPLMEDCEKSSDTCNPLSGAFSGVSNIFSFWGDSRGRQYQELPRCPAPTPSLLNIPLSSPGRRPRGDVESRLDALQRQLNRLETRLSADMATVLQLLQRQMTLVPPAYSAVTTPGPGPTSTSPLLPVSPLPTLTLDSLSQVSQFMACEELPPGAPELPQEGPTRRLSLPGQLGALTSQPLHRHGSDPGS
Chain of hERG (KCNH2) potassium channel (Q12809 whole entry): as above

CCCC(CN)=C1CN(c2nc(Oc3cnc(C)nc3)nc3[nH]c4c(NC)cc(F)cc4c23)C1
MIC (Staphylococcus aureus): < 0.008 µg/mL | MIC [1]: < 0.008 µg/mL | MIC (Escherichia coli [2]): 0.125 µg/mL (≈ 0.27 µM) | MIC (Escherichia coli [3]): 0.06 µg/mL (≈ 0.13 µM) | MIC (Pseudomonas aeruginosa [4]): 2 µg/mL (≈ 4.32 µM) | inhibition at 2 min, 40 µM [5]: 50.6% | pIC50 [6]: 4.29 | MIC (Escherichia coli [7]): 1 µg/mL (≈ 2.16 µM) | MIC (Escherichia coli [8]): 1 µg/mL (≈ 2.16 µM) | MIC (Escherichia coli [9]): 0.5 µg/mL (≈ 1.08 µM) | MIC (Klebsiella pneumoniae [10]): 4 µg/mL (≈ 8.65 µM) | MIC (Klebsiella pneumoniae [11]): 8 µg/mL (≈ 17.3 µM) | MIC (Klebsiella pneumoniae [12]): 4 µg/mL (≈ 8.65 µM) | MIC (Acinetobacter baumannii [13]): 0.5 µg/mL (≈ 1.08 µM) | MIC (Acinetobacter baumannii [14]): 1 µg/mL (≈ 2.16 µM) | MIC (Pseudomonas aeruginosa [15]): 4 µg/mL (≈ 8.65 µM) | MIC (Pseudomonas aeruginosa [16]): 4 µg/mL (≈ 8.65 µM) | half-life at 0.1 µM [17]: 0.415 h | half-life at 0.1 µM [18]: 0.792 h | CLH [19]: 84.4 mL/min/g | CLH [20]: 44.3 mL/min/g | Fh at 1 h, 0.1 µM [21]: 34.5% | Fh at 1 h, 0.1 µM [22]: 30.7% | AUC(0-inf) [23]: 778 ng·h/mL | half-life [24]: 4.7 h | MRT [25]: 4.4 h | clearance [26]: 86.8 mL/min/kg | Vd [27]: 22.5 L/kg

CCNc1cc(F)cc2c1[nH]c1nc(Oc3cnc(C)nc3)nc(N3CC(=C(C)[C@@H](C)N)C3)c12
MIC (Escherichia coli [7]): 4 µg/mL (≈ 8.65 µM) | MIC (Escherichia coli [8]): 1 µg/mL (≈ 2.16 µM) | MIC (Escherichia coli [9]): 1 µg/mL (≈ 2.16 µM) | MIC (Klebsiella pneumoniae [10]): > 8 µg/mL | MIC (Klebsiella pneumoniae [11]): > 64 µg/mL | MIC (Klebsiella pneumoniae [12]): > 64 µg/mL | MIC (Acinetobacter baumannii [13]): 2 µg/mL (≈ 4.32 µM) | MIC (Acinetobacter baumannii [14]): 2 µg/mL (≈ 4.32 µM) | MIC (Pseudomonas aeruginosa [15]): > 64 µg/mL | MIC (Pseudomonas aeruginosa [16]): > 64 µg/mL | AUC(0-inf) [28]: 1290 ng·h/mL | half-life [29]: 6.7 h | MRT [30]: 4.3 h | clearance [31]: 64.7 mL/min/kg | Vd [32]: 16.7 L/kg
